Results taken from ChEMBL document CHEMBL1128721, “Identification, characterization and pharmacological profile of three metabolites of (R)-(+)-1,2,3,6-tetrahydro-4-phenyl-1-[(3-phenylcyclohexen-1-yl)methyl]pyridine (CI-1007), a dopamine autoreceptor agonist and potential antipsychotic agent” (J Med Chem, 1995).

Tests used:
[1] = biological target: T1, D(2) dopamine receptor (Homo sapiens, UniProt P14416); assay: Binding affinity towards human Dopamine receptor D2L evaluated using [3H]N-0437
Method in brief: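 CHO-K1 membranes expressing human D2L incubated in triplicate with 1 nM [3H]N-0437 in 25 mM Tris HCl pH 7.4 with 1 mM EDTA and 6 mM MgCl2, 25 °C for 60 min. Nonspecific binding set with 1 μM haloperidol. Filtration, scintillation counting. Ki by nonlinear regression from four to six concentrations, ± SEM.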

[2] = biological target: T2, D(4) dopamine receptor (Homo sapiens, UniProt P21917); assay: Binding affinity towards human Dopamine receptor D4.2 evaluated using [3H]spiperone
T2 sequence (P21917 whole entry): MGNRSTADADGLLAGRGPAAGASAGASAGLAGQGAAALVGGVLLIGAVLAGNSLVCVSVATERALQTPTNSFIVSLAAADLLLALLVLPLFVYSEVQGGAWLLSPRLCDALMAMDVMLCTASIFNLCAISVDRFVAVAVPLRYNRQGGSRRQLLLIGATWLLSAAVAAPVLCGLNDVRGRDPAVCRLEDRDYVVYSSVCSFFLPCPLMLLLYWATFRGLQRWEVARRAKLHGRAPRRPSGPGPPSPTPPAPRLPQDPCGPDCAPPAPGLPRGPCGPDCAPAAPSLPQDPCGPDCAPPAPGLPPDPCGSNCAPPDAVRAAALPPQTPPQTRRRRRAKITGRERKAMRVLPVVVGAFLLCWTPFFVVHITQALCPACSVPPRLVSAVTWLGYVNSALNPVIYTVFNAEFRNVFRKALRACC
Method in brief: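 CHO-K1 membranes bearing human D4.2 run in triplicate with 0.2 nM [3H]spiperone in Tris HCl pH 7.4 buffer with 1.5 mM CaCl2 and 5 mM KCl, 25 °C, 60 min. Specific binding is the fraction blocked by 1 μM haloperidol. Filtration, then scintillation counting. Ki ± SEM by nonlinear regression over four to six concentrations; IC50 given where inhibition at 10 μM is below 50%.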

[3] = system: Rattus norvegicus; assay: Effect on DOPA accumulation in rat striatum after intraperitoneal administration of compound (10 mg/kg) and GBL, was determined and expressed as percent reversal of the increase in DOPA; assay type: functional
Method in brief: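 Male Long-Evans rats given compound 10 mg/kg ip 60 min before sacrifice. GBL 750 mg/kg ip (omitted in controls) and NSD 1015 100 mg/kg ip given 30 min before sacrifice. Striatal DOPA measured by HPLC with electrochemical detection. Result is percent reversal of the GBL-induced DOPA rise, ± SEM.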

[4] = system: Rattus norvegicus; assay: Effect on […] in rats after intraperitoneal administration of compound (10 mg/kg) and GBL, was determined and expressed as percent reversal of the increase in DOPA; assay type: functional
[5] = system: Monkey; assay: Inhibition of conditioned avoidance in squirrel monkeys was determined after peroral administration of compound; assay type: functional; conditions: in Saimiri, po
Method in brief: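 Squirrel monkeys dosed orally, conditioned avoidance monitored for 6 h. Inhibition taken as percent of control avoidance responding over the 4 h peak-effect period. ED50 with 95% confidence range from three doses, eight monkeys per dose.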

[6] = system: Mus musculus; assay: Inhibition of locomotor activity in mice was determined after intraperitoneal administration of compound; assay type: functional; conditions: ip
Method in brief: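 Mice dosed ip, then tested immediately for 1 h in darkened cylindrical photobeam chambers. Inhibition expressed relative to vehicle-treated mice. ED50 with 95% confidence range from three to six doses, 6–18 animals per dose.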

[7] = biological target: T1, D(2) dopamine receptor; assay: Intrinsic activity relative to Quinpirole for human Dopamine receptor D2L was determined
Method in brief: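 CHO-10001 cells transfected with human DA D2L receptor; activation read as stimulation of [3H]thymidine uptake (mitogenesis). Intrinsic activity = maximal response of compound relative to maximal response of full DA agonist quinpirole, ± SEM.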

[8] = system: Rattus norvegicus; assay: Effect on DOPA accumulation in rat striatum after intraperitoneal administration of compound (3 mg/kg) and GBL, was determined and expressed as percent reversal of the increase in DOPA; assay type: functional
[9] = biological target: T1, D(2) dopamine receptor; assay: Binding affinity towards human Dopamine receptor D2L evaluated using [3H]spiperone
Method in brief: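 Human D2L expressed in CHO-K1 membranes. Labelled with 0.6 nM [3H]spiperone in triplicate in Tris HCl pH 7.4 buffer with 1 mM EDTA and 6 mM MgCl2, 60 min at 25 °C. 1 μM haloperidol defines specific binding. Bound ligand filtered and counted. Ki ± SEM from four to six concentrations by nonlinear regression.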

[10] = biological target: D(3) dopamine receptor (Homo sapiens, UniProt P35462); assay: Binding affinity towards human Dopamine receptor D3 evaluated using [3H]spiperone
Chain of D(3) dopamine receptor (P35462 whole entry): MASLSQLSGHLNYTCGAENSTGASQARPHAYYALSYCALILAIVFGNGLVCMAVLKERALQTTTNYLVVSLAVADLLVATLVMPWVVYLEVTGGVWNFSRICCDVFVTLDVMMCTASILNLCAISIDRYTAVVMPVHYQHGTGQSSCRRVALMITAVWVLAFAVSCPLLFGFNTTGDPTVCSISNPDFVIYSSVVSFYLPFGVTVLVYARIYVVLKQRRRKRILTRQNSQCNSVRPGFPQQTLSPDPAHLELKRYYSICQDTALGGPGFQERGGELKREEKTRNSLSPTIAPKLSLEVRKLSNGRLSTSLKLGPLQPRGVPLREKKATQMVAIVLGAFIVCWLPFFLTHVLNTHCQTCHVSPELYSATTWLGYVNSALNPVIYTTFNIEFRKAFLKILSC

T1 sequence (P14416 whole entry): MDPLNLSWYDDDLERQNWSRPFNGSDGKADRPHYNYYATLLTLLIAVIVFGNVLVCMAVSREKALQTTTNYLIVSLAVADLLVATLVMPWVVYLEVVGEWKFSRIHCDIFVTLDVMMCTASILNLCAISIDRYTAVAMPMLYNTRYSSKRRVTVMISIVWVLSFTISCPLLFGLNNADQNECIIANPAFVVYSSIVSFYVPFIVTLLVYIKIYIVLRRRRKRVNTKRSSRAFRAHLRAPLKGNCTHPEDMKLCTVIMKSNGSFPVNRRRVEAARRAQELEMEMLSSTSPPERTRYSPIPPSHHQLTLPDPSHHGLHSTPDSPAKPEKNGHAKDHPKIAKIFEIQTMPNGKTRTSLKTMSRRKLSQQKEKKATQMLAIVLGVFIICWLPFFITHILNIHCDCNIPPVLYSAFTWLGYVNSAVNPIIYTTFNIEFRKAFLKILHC

Structure (SMILES): Oc1ccc(C2=CCC[C@@H](CN3CC=C(c4ccccc4)CC3)C2)cc1
- Ki [1]: 0.2 nM
- Ki [2]: 61.4 nM
- Activity [3]: -27
- Activity [4]: -100
- ED50 [5]: 1.34 mg/kg
- ED50 [6]: 0.3 mg/kg
- Activity [7]: 0.62
- Activity [8]: -44
- Ki [9]: 3.5 nM
- Ki [10]: 0.52 nM

Structure (SMILES): Oc1ccc(C2=CCN(C[C@@H]3CCC=C(c4ccccc4)C3)CC2)cc1
- Ki [1]: 5.7 nM
- Ki [2]: > 10000 nM
- Activity [3]: 0
- Activity [4]: 33
- ED50 [5]: > 2.5 mg/kg
- ED50 [6]: > 30 mg/kg
- Activity [7]: 0.37
- Ki [9]: 94 nM
- Ki [10]: 56.7 nM

Structure (SMILES): C1=C(c2ccccc2)CCN(C[C@@H]2CCC=C(c3ccccc3)C2)C1 [CI-1007]
- Ki [1]: 8.4 nM
- Activity [3]: -66
- Activity [4]: -99
- ED50 [5]: 0.63 mg/kg
- ED50 [6]: 0.7 mg/kg
- Activity [7]: 0.66

Structure (SMILES): Oc1ccc(C2=CCN(C[C@@H]3CCC=C(c4ccc(O)cc4)C3)CC2)cc1
- Ki [1]: 2.2 nM
- Ki [2]: 68 nM
- Activity [3]: -8
- Activity [4]: -10
- ED50 [5]: > 2.5 mg/kg
- ED50 [6]: 6.1 mg/kg
- Activity [7]: 0.29
- Ki [9]: 10.3 nM
- Ki [10]: 3.4 nM
